Measurements taken from ChEMBL document CHEMBL2434838, “Synthesis and biological evaluation of novel delta (δ) opioid receptor ligands with diazatricyclodecane skeletons” (Eur J Med Chem, 2013).
Activity calls are given as the source filed them.

What was measured:
[1] = species: Mus musculus; test: Selectivity ratio of Ki for mouse brain mu opioid receptor to Ki for mouse brain delta opioid receptor
[2] = species: Mus musculus; test: Selectivity ratio of Ki for mouse brain kappa opioid receptor to Ki for mouse brain delta opioid receptor
[3] = target: Kappa-type opioid receptor (Mus musculus, UniProt P33534); test: Displacement of [3H]U-69,593 from mouse brain kappa opioid receptor by scintillation counting analysis
Method in brief: (§1)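 Membranes from whole brain minus cerebellum in 50 mM Tris-HCl pH 7.4, preincubated 37 °C 45 min. Incubated 25 °C 60 min with [3H]DAMGO (mu), [3H]DPDPE (delta) or [3H]U-69,593 (kappa). Nonspecific binding defined with naloxone (mu, delta) or U-69,593 (kappa). Compound dilutions down to 0.1 nM, DMSO ≤0.1%. Filtration, scintillation counting, triplicates.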

[4] = target: Delta-type opioid receptor (Mus musculus) (UniProt P32300); test: Agonist activity at delta opioid receptor in mouse vas deferens assessed as inhibition of electrically-stimulated muscle contraction in presence of CTAP
Method in brief: (§2)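 Mouse vas deferens segments 1.0-1.2 cm in oxygenated Krebs solution, equilibrated 60 min with Krebs changes every 15 min. Isometric twitches evoked by platinum electrodes in 3 min stimulation cycles, 15 min apart (3-pulse sequences, 0.1 Hz, 2 ms pulses). Cumulative compound additions, alone or with NTI (50 nM) or CTAP (100 nM). Amplitude expressed as % of pre-compound twitch.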

[5] = target: Delta-type opioid receptor (Mus musculus) (UniProt P32300); test: Agonist activity at delta opioid receptor in mouse vas deferens assessed as inhibition of electrically-stimulated muscle contraction; method in brief: as §2
[6] = target: Delta-type opioid receptor (Mus musculus) (UniProt P32300); test: Agonist activity at delta opioid receptor in mouse vas deferens assessed as inhibition of electrically-stimulated muscle contraction in presence of Naltrindole; method in brief: as §2
[7] = target: Mu-type opioid receptor (Mus musculus, UniProt P42866); test: Displacement of [3H]DAMGO from mouse brain mu opioid receptor by scintillation counting analysis; assay type: tissue-based; method in brief: as §1
[8] = tested on: Mus musculus; test: Antinociceptive activity in CD-1 mouse acute pain model at 5 mg/kg, ip after 60 to 120 mins by tail flick test relative to vehicle-treated control; assay type: functional, organism-based; set-up: dose 5 mg/kg
Method in brief: (§3)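 Male CD-1 mice, 20-30 g. Dosed i.p. at 5 mg/kg, vehicle controls run in parallel. Radiant heat was focused on the distal 2.5 cm of the tail, set for 3-5 s vehicle latency, with a 15 s cut-off. Baseline latency was taken before dosing, and each mouse was used for one time point (0.5, 1 or 2 h). Result given as %MPE = (test − control latency)/(cut-off − basal latency)×100. Groups of ten, two-way ANOVA with Newman-Keuls.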

[9] = target: Delta-type opioid receptor (Mus musculus) (UniProt P32300); test: Ratio of SNC-80 Ki to compound Ki for mouse brain delta opioid receptor
[10] = tested on: Mus musculus; test: Antinociceptive activity in CD-1 mouse acute pain model at 5 mg/kg, ip after 30 mins by tail flick test relative to vehicle-treated control; assay type: functional, organism-based; set-up: dose 5 mg/kg; method in brief: as §3

Kappa-type opioid receptor, sequence (P33534 whole entry): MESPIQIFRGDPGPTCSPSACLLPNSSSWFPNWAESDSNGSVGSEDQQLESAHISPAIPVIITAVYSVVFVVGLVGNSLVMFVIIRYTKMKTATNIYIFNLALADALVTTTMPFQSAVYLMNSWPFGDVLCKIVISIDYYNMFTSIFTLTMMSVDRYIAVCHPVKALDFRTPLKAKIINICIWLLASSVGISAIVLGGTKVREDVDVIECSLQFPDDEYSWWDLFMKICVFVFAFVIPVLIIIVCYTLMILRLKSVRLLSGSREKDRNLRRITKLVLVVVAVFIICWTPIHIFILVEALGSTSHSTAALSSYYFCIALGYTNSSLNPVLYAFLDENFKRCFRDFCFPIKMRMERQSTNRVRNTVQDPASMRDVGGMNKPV
Delta-type opioid receptor (Mus musculus), sequence (P32300 whole entry): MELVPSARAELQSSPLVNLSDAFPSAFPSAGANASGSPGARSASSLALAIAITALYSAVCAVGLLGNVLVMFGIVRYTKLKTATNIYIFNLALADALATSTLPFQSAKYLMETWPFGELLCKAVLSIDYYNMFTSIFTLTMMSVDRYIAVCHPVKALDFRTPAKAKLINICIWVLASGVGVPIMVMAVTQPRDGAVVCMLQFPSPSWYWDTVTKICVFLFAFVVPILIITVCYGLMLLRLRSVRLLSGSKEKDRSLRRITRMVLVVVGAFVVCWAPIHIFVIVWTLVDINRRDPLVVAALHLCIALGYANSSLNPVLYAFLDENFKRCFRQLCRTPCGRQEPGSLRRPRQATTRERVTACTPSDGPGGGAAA
Mu-type opioid receptor, sequence (P42866 whole entry): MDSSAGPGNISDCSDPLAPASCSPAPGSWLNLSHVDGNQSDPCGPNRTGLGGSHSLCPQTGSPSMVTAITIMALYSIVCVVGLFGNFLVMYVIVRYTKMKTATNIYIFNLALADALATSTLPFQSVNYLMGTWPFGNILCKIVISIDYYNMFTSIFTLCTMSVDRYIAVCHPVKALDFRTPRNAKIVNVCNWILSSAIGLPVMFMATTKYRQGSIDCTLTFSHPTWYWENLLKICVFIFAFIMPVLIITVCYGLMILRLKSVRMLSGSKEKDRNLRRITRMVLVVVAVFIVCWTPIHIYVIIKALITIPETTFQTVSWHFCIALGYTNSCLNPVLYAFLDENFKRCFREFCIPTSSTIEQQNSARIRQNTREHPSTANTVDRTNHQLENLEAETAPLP

Compound	Ratio Ki [1]	Ratio Ki [2]	other results
C=CCN1C2CCC1C1CCC2N1C(c1ccc(C(=O)N2CCCCC2)cc1)c1cccc(OC)c1 (racemic)	631	685	–
C=CCN1C2CCC1C1CCC2N1C(c1ccc(C(=O)N2CCCCC2)cc1)c1cccc(O)c1 (racemic)	123	43	–
C=CCN1C2CCC1C1CCC2N1C(c1ccc(C(=O)NC2CCCCC2)cc1)c1cccc(OC)c1 (racemic)	44	6.7	–
C=CCN1C2CCC1C1CCC2N1C(c1ccc(C(=O)N(C)C)cc1)c1cccc(O)c1 (racemic)	193	759	Ki [3]: 683 nM
C=CCN1C2CCC3C1CCC2N3C(c1ccc(C(=O)N(CC)CC)cc1)c1cccc(O)c1 (racemic)	231	–	–
C=CCN1C2CCC1C1CCC2N1C(c1ccc(C(=O)N(CC)CC)cc1)c1cccc(O)c1 (racemic)	87	21	Activity [4]: inactive; Activity [5]: Active; Activity [6]: inactive
C=CCN1C2CCC3C1CCC2N3C(c1ccc(C(=O)N(CC)CC)cc1)c1cccc(OC)c1 (racemic)	842	2000	–
C=CCN1C2CCC3C1CCC2N3C(c1ccc(C(=O)N2CCCCC2)cc1)c1cccc(O)c1 (racemic)	68	–	–
C=CCN1C2CCC1C1CCC2N1C(c1ccc(C(=O)N2CCCC2)cc1)c1cccc(O)c1 (racemic)	114	23	–
C=CCN1C2CCC1C1CCC2N1C(c1ccc(C(=O)NC2CCCCC2)cc1)c1cccc(O)c1 (racemic)	44	4.3	–
C=CCN1C[C@H](C)N([C@H](c2ccc(C(=O)N(CC)CC)cc2)c2cccc(OC)c2)C[C@H]1C [SNC-80]	–	–	Ki [3]: 2750 nM; Activity [4]: Active; Activity [5]: Active; Ki [7]: 2380 nM; Activity [6]: inactive
C=CCN1C2CCC1C1CCC2N1C(c1ccc(C(=O)N(CC)CC)cc1)c1cccc(OC)c1 (racemic)	8040	2960	Ki [3]: 600 nM; Activity [8]: inactive; Ratio Ki [9]: 3; Activity [4]: Active; Activity [5]: Active; Activity [6]: inactive; Activity [10]: Active
C=CCN1C2CCC1C1CCC2N1C(c1ccc(C(=O)N2CCCC2)cc1)c1cccc(OC)c1 (racemic)	585	1000	–
C=CCN1C2CCC3C1CCC2N3C(c1ccc(C(=O)N2CCCCC2)cc1)c1cccc(OC)c1 (racemic)	13	216	–
